The record followed here is ChEMBL document CHEMBL4627381, “Licochalcone A Selectively Resensitizes ABCG2-Overexpressing Multidrug-Resistant Cancer Cells to Chemotherapeutic Drugs” (J Nat Prod, 2020).

Structures are written as SMILES.

For data set [1], the target named is ATP-dependent translocase ABCB1 (Homo sapiens, UniProt P08183). Kind of data set: Reversal of human ABCB1-mediated multidrug resistance in HEK293/MDR19 cells assessed as fold change in colchicine IC50 at 1 uM after 72 hrs by CCK8 relative to colchicine IC50. It is filed as cell-based. The gist of the method:
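Cells were seeded at 5000/well for 24 h, then given colchicine, etoposide, mitoxantrone or topotecan ± non-toxic modulator (0.5–3.0 μM) for 72 h, with DMSO up to 0.5%. IC50 came from fitted curves (mean ± SD, three experiments). Fold-reversal = IC50 without modulator ÷ IC50 with modulator.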

The test system of a further data set is HEK293. The data set can be described thus: Effect on Colchicine-induced cytotoxicity against HEK293 cells assessed as fold change in colchicine IC50 at 1 uM after 72 hrs by CCK8 assay relative to colchicine IC50. Format: cell-based. As to conditions: human, hek293, 72 h. The gist of the method: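 Reversal assay in parental pcDNA-HEK293 and transfected HEK293 lines (ABCB1 for colchicine, ABCC1 for etoposide, ABCG2 for mitoxantrone/topotecan). Substrate drug series was given with or without nontoxic modulator (0.5, 1.0, 2.0 or 3.0 μM) for 72 h, with a CCK-8 read-out. Fold-reversal is substrate IC50 without modulator divided by IC50 with modulator. Three independent experiments.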

The test system of data set [2] is S1. Kind of data set: Induction of apoptosis in human S1 cells assessed as viable cells at 5 uM incubated for 48 hrs by annexin V/propidium iodide staining based flow cytometry (reference value: 94.1%). Format: functional. As to conditions: S1, 48 h, read-out: Activity. (In general: Flow cytometry measures light scatter and fluorescence of single cells or particles in a stream.)

For data set [3], the system named is S1. Kind of data set: Induction of apoptosis in human S1 cells assessed as late apoptotic cells at 5 uM incubated for 48 hrs by annexin V/propidium iodide staining based flow cytometry (reference value: 3.6%). Format: functional. Put shortly:
(§1)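 S1 cells were exposed for 48 h to DMSO, 10 μM compound, 5 μM topotecan, or 5 μM topotecan plus 10 μM compound. They were then stained with 1.25 μg/mL annexin V–FITC and 0.1 mg/mL PI for 15 min at room temperature. 10000 cells per sample were analysed by flow cytometry; three independent experiments.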

Data set [4] relates to S1. Kind of data set: Induction of apoptosis in human S1 cells assessed as early apoptotic cells at 5 uM incubated for 48 hrs by annexin V/propidium iodide staining based flow cytometry (reference value: 2%). It is filed as functional. Put shortly:
as §1

The test system of data set [5] is S1. The data set can be described thus: Induction of apoptosis in human S1 cells assessed as necrotic cells at 5 uM incubated for 48 hrs by annexin V/propidium iodide staining based flow cytometry (reference value: 0.2%). Format: functional.

Chain of ATP-dependent translocase ABCB1 (P08183 whole entry): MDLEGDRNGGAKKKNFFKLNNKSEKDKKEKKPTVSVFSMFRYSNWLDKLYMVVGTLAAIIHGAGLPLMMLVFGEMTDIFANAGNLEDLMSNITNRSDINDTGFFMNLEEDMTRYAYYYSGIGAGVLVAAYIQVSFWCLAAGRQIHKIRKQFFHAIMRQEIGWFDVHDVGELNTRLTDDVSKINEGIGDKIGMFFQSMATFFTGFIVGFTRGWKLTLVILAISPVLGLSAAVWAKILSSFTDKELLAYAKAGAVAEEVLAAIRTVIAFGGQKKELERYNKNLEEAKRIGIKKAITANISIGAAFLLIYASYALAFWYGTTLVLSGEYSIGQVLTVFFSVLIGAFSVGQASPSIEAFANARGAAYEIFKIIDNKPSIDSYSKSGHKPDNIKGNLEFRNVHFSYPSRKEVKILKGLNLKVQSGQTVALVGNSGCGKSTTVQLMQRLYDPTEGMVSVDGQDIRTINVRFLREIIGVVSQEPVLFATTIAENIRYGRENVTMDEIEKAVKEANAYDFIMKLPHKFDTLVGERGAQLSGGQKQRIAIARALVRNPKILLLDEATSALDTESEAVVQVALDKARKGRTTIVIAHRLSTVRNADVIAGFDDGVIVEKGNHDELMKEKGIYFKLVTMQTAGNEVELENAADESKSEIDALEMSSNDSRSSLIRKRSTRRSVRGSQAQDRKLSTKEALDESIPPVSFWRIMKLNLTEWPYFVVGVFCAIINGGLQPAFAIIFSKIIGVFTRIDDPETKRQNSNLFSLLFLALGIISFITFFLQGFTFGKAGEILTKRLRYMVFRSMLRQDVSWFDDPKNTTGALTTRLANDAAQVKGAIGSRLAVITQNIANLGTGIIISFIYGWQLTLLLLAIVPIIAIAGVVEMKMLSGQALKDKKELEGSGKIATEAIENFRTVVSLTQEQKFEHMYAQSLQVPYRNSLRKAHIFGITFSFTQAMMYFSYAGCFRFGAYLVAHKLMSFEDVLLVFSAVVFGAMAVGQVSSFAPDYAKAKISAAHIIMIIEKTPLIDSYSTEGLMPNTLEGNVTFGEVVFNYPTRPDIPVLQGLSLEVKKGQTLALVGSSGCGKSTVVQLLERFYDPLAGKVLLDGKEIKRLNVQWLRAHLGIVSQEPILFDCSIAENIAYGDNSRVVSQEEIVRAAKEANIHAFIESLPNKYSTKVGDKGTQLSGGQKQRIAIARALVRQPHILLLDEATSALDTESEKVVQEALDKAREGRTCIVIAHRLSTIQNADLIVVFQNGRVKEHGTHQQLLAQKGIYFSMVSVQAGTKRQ

For the molecule `COc1cc2c(cc1OC)CN(CCc1ccc(NC(=O)c3cc(OC)c(OC)cc3NC(=O)c3cnc4ccccc4c3)cc1)CC2`, the figures for the “fold change (FC)” value (in data set [1]; with HEK293) were 12.5 and 1.1, respectively.

For `CC[C@@]1(O)C(=O)OCc2c1cc1n(c2=O)Cc2cc3c(CN(C)C)c(O)ccc3nc2-1` [TOPOTECAN], the viability at 5 µM in the data set on S1 [2] stood at 42.7%. In addition, the Activity in the data set with S1 [3] amounted to 22.7%; in the data set with S1 [4], 31.2%; in the data set with S1 [5] it was 3.5%.
